ChEMBL document CHEMBL2177098, “Synthesis and evaluation of novel ¹⁸F labeled 2-pyridinylbenzoxazole and 2-pyridinylbenzothiazole derivatives as ligands for positron emission tomography (PET) imaging of β-amyloid plaques” (J Med Chem, 2012)

How the values were obtained:
[1] = system: Spleen; experiment: Drug uptake in ICR mouse spleen at 370 kBq/100 ul, iv at 30 mins by gamma-counting analysis; type: ADME, organism-based; conditions: in vivo, 0.5 h
Method in brief: (§1)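 Male ICR mice (5 weeks, about 20 g) got 18F tracer in saline (370 KBq per 100 μL) via tail vein; n = 5 per time point, killed at 2, 10, 30, 60 min. Organs weighed and γ-counted; percent dose per gram wet tissue from comparison with diluted injectate aliquots.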

[2] = system: Heart; experiment: Drug uptake in ICR mouse heart at 370 kBq/100 ul, iv at 60 mins by gamma-counting analysis; type: ADME, organism-based; conditions: in vivo, 1 h; method in brief: as §1
[3] = system: Brain; experiment: Drug uptake in ICR mouse brain at 370 kBq/100 ul, iv at 60 mins by gamma-counting analysis; type: ADME, organism-based; conditions: in vivo, 1 h; method in brief: as §1
[4] = system: Intestine; experiment: Drug uptake in ICR mouse intestine assessed per organ at 370 kBq/100 ul, iv at 30 mins by gamma-counting analysis; type: ADME, organism-based; conditions: in vivo, 0.5 h
Method in brief: (§2)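 Male ICR mice (5 weeks, about 20 g) got 18F tracer in saline (370 KBq per 100 μL) via tail vein; n = 5 per time point, killed at 2, 10, 30, 60 min. Organs removed and γ-counted against diluted injectate; expressed as % injected dose per organ.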

[5] = system: Blood; experiment: Drug uptake in ICR mouse blood at 370 kBq/100 ul, iv at 60 mins by gamma-counting analysis; type: ADME, organism-based; conditions: in vivo, 1 h; method in brief: as §1
[6] = system: Liver; experiment: Drug uptake in ICR mouse liver at 370 kBq/100 ul, iv at 10 mins by gamma-counting analysis; type: ADME, organism-based; conditions: in vivo; method in brief: as §1
[7] = system: Brain; experiment: Drug uptake in wild type C57BL6 mouse brain at 370 KBq/100 ul after 1 hr by autoradiographic analysis; type: ADME, tissue-based; conditions: in vitro
Method in brief: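 Paraffin brain sections from 12-month-old male control C57BL6 mice were deparaffinized through xylene and graded ethanol, then held in PBS (0.2 M, pH 7.4) for 30 min. They were incubated with the ¹⁸F tracer (370 KBq per 100 μL) for 1 h at room temperature. Sections were washed in 40% EtOH, rinsed with water for 1 min, dried, and exposed to a phosphor plate for 2 h. The same sections were then stained with thioflavin S.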

[8] = system: Lung; experiment: Drug uptake in ICR mouse lung at 370 kBq/100 ul, iv at 60 mins by gamma-counting analysis; type: ADME, organism-based; conditions: in vivo, 1 h; method in brief: as §1
[9] = system: Brain; experiment: Ratio of drug uptake in brain at 2 mins to drug uptake in brain at 60 mins in ICR mouse at 370 KBq/100 ul, iv; type: ADME, organism-based; conditions: in vivo
Method in brief: (§3)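 Normal male ICR mice (5 weeks, about 20 g) received the ¹⁸F tracer in saline (370 KBq per 100 μL) by tail-vein injection. Groups of n = 5 were killed at 2, 10, 30 and 60 min. Organs were removed, weighed and γ-counted against diluted aliquots of the injectate, giving % dose per gram. Stomach and intestine were expressed per organ. The brain ratio is 2 min/60 min uptake. Values are mean ± SD.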

[10] = system: Kidney; experiment: Drug uptake in ICR mouse kidney at 370 kBq/100 ul, iv at 2 mins by gamma-counting analysis; type: ADME, organism-based; conditions: in vivo; method in brief: as §1
[11] = system: Heart; experiment: Drug uptake in ICR mouse heart at 370 kBq/100 ul, iv at 30 mins by gamma-counting analysis; type: ADME, organism-based; conditions: in vivo, 0.5 h; method in brief: as §1
[12] = system: Heart; experiment: Drug uptake in ICR mouse heart at 370 kBq/100 ul, iv at 2 mins by gamma-counting analysis; type: ADME, organism-based; conditions: in vivo; method in brief: as §1
[13] = system: Kidney; experiment: Drug uptake in ICR mouse kidney at 370 kBq/100 ul, iv at 60 mins by gamma-counting analysis; type: ADME, organism-based; conditions: in vivo, 1 h; method in brief: as §1
[14] = system: Bone; experiment: Drug uptake in ICR mouse bone at 370 kBq/100 ul, iv at 10 mins by gamma-counting analysis; type: ADME, organism-based, Bone element; conditions: in vivo; method in brief: as §1
[15] = system: Bone; experiment: Drug uptake in ICR mouse bone at 370 kBq/100 ul, iv at 2 mins by gamma-counting analysis; type: ADME, organism-based, Bone element; conditions: in vivo; method in brief: as §1
[16] = system: Heart; experiment: Drug uptake in ICR mouse heart at 370 kBq/100 ul, iv at 10 mins by gamma-counting analysis; type: ADME, organism-based; conditions: in vivo; method in brief: as §1
[17] = system: Blood; experiment: Drug uptake in ICR mouse blood at 370 kBq/100 ul, iv at 10 mins by gamma-counting analysis; type: ADME, organism-based; conditions: in vivo; method in brief: as §1
[18] = Displacement of [125I]-IMPY from amyloid beta (1 to 42) fibrils after 2 hrs by gamma-counting analysis
Method in brief: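 Competition binding with aggregated Aβ1-42 fibrils and [125I]IMPY (60000−100000 cpm/100 μL) in 0.05% BSA (1 mL total); inhibitors 10⁻⁴−10^−8.5 M in ethanol. Incubated 37 °C for 2 h, then GF/B vacuum filtration with PBS (0.02 M, pH 7.4) washes and γ counting. Three repeats; IC50 converted to Ki by Cheng−Prusoff.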

[19] = system: Blood; experiment: Drug uptake in ICR mouse blood at 370 kBq/100 ul, iv at 2 mins by gamma-counting analysis; type: ADME, organism-based; conditions: in vivo; method in brief: as §1
[20] = system: Intestine; experiment: Drug uptake in ICR mouse intestine assessed per organ at 370 kBq/100 ul, iv at 60 mins by gamma-counting analysis; type: ADME, organism-based; conditions: in vivo, 1 h; method in brief: as §2
[21] = system: Lung; experiment: Drug uptake in ICR mouse lung at 370 kBq/100 ul, iv at 2 mins by gamma-counting analysis; type: ADME, organism-based; conditions: in vivo; method in brief: as §1
[22] = system: Stomach; experiment: Drug uptake in ICR mouse stomach assessed per organ at 370 kBq/100 ul, iv at 10 mins by gamma-counting analysis; type: ADME, organism-based; conditions: in vivo; method in brief: as §2
[23] = system: Intestine; experiment: Drug uptake in ICR mouse intestine assessed per organ at 370 kBq/100 ul, iv at 10 mins by gamma-counting analysis; type: ADME, organism-based; conditions: in vivo; method in brief: as §2
[24] = system: Stomach; experiment: Drug uptake in ICR mouse stomach assessed per organ at 370 kBq/100 ul, iv at 30 mins by gamma-counting analysis; type: ADME, organism-based; conditions: in vivo, 0.5 h; method in brief: as §2
[25] = system: Kidney; experiment: Drug uptake in ICR mouse kidney at 370 kBq/100 ul, iv at 30 mins by gamma-counting analysis; type: ADME, organism-based; conditions: in vivo, 0.5 h; method in brief: as §1
[26] = system: Stomach; experiment: Drug uptake in ICR mouse stomach assessed per organ at 370 kBq/100 ul, iv at 2 mins by gamma-counting analysis; type: ADME, organism-based; conditions: in vivo; method in brief: as §2
[27] = system: Liver; experiment: Drug uptake in ICR mouse liver at 370 kBq/100 ul, iv at 2 mins by gamma-counting analysis; type: ADME, organism-based; conditions: in vivo; method in brief: as §1
[28] = system: Brain; experiment: Drug uptake in ICR mouse brain at 370 kBq/100 ul, iv at 2 mins by gamma-counting analysis; type: ADME, organism-based; conditions: in vivo; method in brief: as §1
[29] = system: Kidney; experiment: Drug uptake in ICR mouse kidney at 370 kBq/100 ul, iv at 10 mins by gamma-counting analysis; type: ADME, organism-based; conditions: in vivo; method in brief: as §1
[30] = system: Liver; experiment: Drug uptake in ICR mouse liver at 370 kBq/100 ul, iv at 30 mins by gamma-counting analysis; type: ADME, organism-based; conditions: in vivo, 0.5 h; method in brief: as §1
[31] = system: Bone; experiment: Drug uptake in ICR mouse bone at 370 kBq/100 ul, iv at 30 mins by gamma-counting analysis; type: ADME, organism-based, Bone element; conditions: in vivo, 0.5 h; method in brief: as §1
[32] = system: Intestine; experiment: Drug uptake in ICR mouse intestine assessed per organ at 370 kBq/100 ul, iv at 2 mins by gamma-counting analysis; type: ADME, organism-based; conditions: in vivo; method in brief: as §2
[33] = system: Brain; experiment: Drug uptake in ICR mouse brain at 370 kBq/100 ul, iv at 10 mins by gamma-counting analysis; type: ADME, organism-based; conditions: in vivo; method in brief: as §1
[34] = system: Lung; experiment: Drug uptake in ICR mouse lung at 370 kBq/100 ul, iv at 10 mins by gamma-counting analysis; type: ADME, organism-based; conditions: in vivo; method in brief: as §1
[35] = system: Blood; experiment: Drug uptake in ICR mouse blood at 370 kBq/100 ul, iv at 30 mins by gamma-counting analysis; type: ADME, organism-based; conditions: in vivo, 0.5 h; method in brief: as §1
[36] = n-Octanol-PBS buffer partition coefficient, log D of the compound at 1.5 MBq after 3 mins at pH 7.4; type: physicochemical
Method in brief: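 The tracer was partitioned between n-octanol and PBS by vortexing for 3 min at room temperature, then centrifuged for 5 min at 3000 rpm. Samples of the octanol (50 μL) and aqueous (500 μL) layers were counted. log D is the log of the octanol/PBS counts-per-gram ratio. The octanol layer was repartitioned until values were consistent. Measured in triplicate and repeated three times.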

[37] = system: Stomach; experiment: Drug uptake in ICR mouse stomach assessed per organ at 370 kBq/100 ul, iv at 60 mins by gamma-counting analysis; type: ADME, organism-based; conditions: in vivo, 1 h; method in brief: as §3
[38] = system: Liver; experiment: Drug uptake in ICR mouse liver at 370 kBq/100 ul, iv at 60 mins by gamma-counting analysis; type: ADME, organism-based; conditions: in vivo, 1 h; method in brief: as §1
[39] = system: Spleen; experiment: Drug uptake in ICR mouse spleen at 370 kBq/100 ul, iv at 60 mins by gamma-counting analysis; type: ADME, organism-based; conditions: in vivo, 1 h; method in brief: as §1
[40] = system: Bone; experiment: Drug uptake in ICR mouse bone at 370 kBq/100 ul, iv at 60 mins by gamma-counting analysis; type: ADME, organism-based, Bone element; conditions: in vivo, 1 h; method in brief: as §1
[41] = system: Spleen; experiment: Drug uptake in ICR mouse spleen at 370 kBq/100 ul, iv at 10 mins by gamma-counting analysis; type: ADME, organism-based; conditions: in vivo; method in brief: as §1
[42] = system: Brain; experiment: Drug uptake in ICR mouse brain at 370 kBq/100 ul, iv at 30 mins by gamma-counting analysis; type: ADME, organism-based; conditions: in vivo, 0.5 h; method in brief: as §1
[43] = system: Spleen; experiment: Drug uptake in ICR mouse spleen at 370 kBq/100 ul, iv at 2 mins by gamma-counting analysis; type: ADME, organism-based; conditions: in vivo; method in brief: as §1
[44] = system: Lung; experiment: Drug uptake in ICR mouse lung at 370 kBq/100 ul, iv at 30 mins by gamma-counting analysis; type: ADME, organism-based; conditions: in vivo, 0.5 h; method in brief: as §1

`CN(C)c1ccc(-c2nc3cc(OCCOCCOCC[18F])ccc3o2)cn1` showed a Drug uptake [1] of 2.41 % ID/g, a Drug uptake [2] of 2.73 % ID/g and a Drug uptake [3] of 1.82 % ID/g. It also gave a Drug uptake [4] of 28.15 %ID, a Drug uptake [5] of 2.87 % ID/g and a Drug uptake [6] of 5.41 % ID/g. For the same compound, the Drug uptake [7] was “Not Active”, the Drug uptake [8] was 1.87 % ID/g and the Ratio [9] was 2.08. For the same compound, the Drug uptake [10] was 8.27 % ID/g, the Drug uptake [11] was 2.97 % ID/g and the Drug uptake [12] was 5.24 % ID/g. It also gave a Drug uptake [13] of 3.21 % ID/g, a Drug uptake [14] of 2.7 % ID/g and a Drug uptake [15] of 1.79 % ID/g. For the same compound, the Drug uptake [16] was 3.51 % ID/g, the Drug uptake [17] was 3.05 % ID/g and the Ki [18] was 9.9 nM. It also gave a Drug uptake [19] of 5.47 % ID/g, a Drug uptake [20] of 28.54 %ID and a Drug uptake [21] of 3.03 % ID/g. For the same compound, the Drug uptake [22] was 5.1 %ID, the Drug uptake [23] was 14.45 %ID and the Drug uptake [24] was 9.26 %ID. The Drug uptake [25] was 4.2 % ID/g, the Drug uptake [26] was 2.66 %ID and the Drug uptake [27] was 13.25 % ID/g. The Drug uptake [28] was 3.79 % ID/g, the Drug uptake [29] was 5.14 % ID/g and the Drug uptake [30] was 7.24 % ID/g. For the same compound, the Drug uptake [31] was 4.71 % ID/g, the Drug uptake [32] was 8.13 %ID and the Drug uptake [33] was 1.97 % ID/g. It also gave a Drug uptake [34] of 2.34 % ID/g, a Drug uptake [35] of 2.74 % ID/g and a logD at 0.05 h [36] of 3.26. For the same compound, the Drug uptake [37] was 6.45 %ID, the Drug uptake [38] was 3.46 % ID/g and the Drug uptake [39] was 2.34 % ID/g. It also gave a Drug uptake [40] of 6.39 % ID/g, a Drug uptake [41] of 2.69 % ID/g and a Drug uptake [42] of 1.85 % ID/g. It also gave a Drug uptake [43] of 3 % ID/g and a Drug uptake [44] of 2.64 % ID/g.
